Calls of active or inactive are those of the source. No cut-off for these calls is given here.

For data set [1], the target named is GABA-A receptor; alpha-3/beta-3/gamma-2 (Homo sapiens) (UniProt P18507+P28472+P34903). The experiment in a line: Efficacy against recombinant human GABAA alpha3 receptor plus beta-3-gamma-2 expressed in L(tk-) cells by whole cell patch clamp method relative to chlordiazepoxide. In kind it is functional, cell-based. The procedure, abridged: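 Whole-cell patch clamp on L(tk-) cells stably expressing the receptor (alpha plus beta3gamma2). GABA applied at an EC20-equivalent concentration. Modulation of the current measured with increasing test concentrations. Efficacy expressed relative to the maximal chlordiazepoxide response (set at 1.00) or as a percentage.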

Data set [2] can be described thus: Oral bioavailability in rat at 1 mg/kg, iv or 1 mg/kg, po. The conditions noted are these: in vivo. Format: ADME, organism-based. Put shortly:
(§1)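 Pharmacokinetics in rat, dog or rhesus after 1 mg/kg iv and 1 mg/kg po dosing. Plasma clearance (mL/min/kg), half-life (h), volume of distribution (L/kg) and oral bioavailability (%) were derived.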

The nature of data set [3]: Half life in rat at 1 mg/kg, […] 1 mg/kg, po. In kind it is ADME, organism-based. The conditions noted are these: in vivo. The procedure, abridged: (§2)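 Rat pharmacokinetics after dosing at 1 mg/kg iv and 1 mg/kg po. Plasma clearance in mL/min/kg, half-life in h and volume of distribution in L/kg.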
A short description of data set [4]: Oral bioavailability in dog at 1 mg/kg, iv or 1 mg/kg, po. The conditions noted are these: in vivo. In kind it is ADME, organism-based, Canis lupus familiaris. The procedure, abridged:
as §1

Data set [5] is described as follows: Plasma clearance in rat at 1 mg/kg, iv or 1 mg/kg, po. Format: ADME, organism-based. Put shortly:
as §2

A short description of data set [6]: Half life in rhesus at 1 mg/kg, iv or 1 mg/kg, po. Format: ADME, organism-based, Macaca mulatta. The conditions noted are these: rhesus monkey, in vivo. Put shortly: as §1
Data set [7] addresses GABA-A receptor; anion channel (Rattus norvegicus) (UniProt O09028+P15431+P18506+P18508+P19969+P20236+P23574+P23576+P28471+P28473+P30191+P62813+P63079+P63138+Q91ZM7+Q9ES14). Kind of data set: Receptor occupancy by displacement of [3H]Ro 15-1788 binding from central Benzodiazepine receptor in rat at 0.3 mg/kg, po. Further details: dose 0.3 mg/kg. Format: organism-based. The procedure, abridged:
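Central benzodiazepine receptor occupancy in rat after oral dosing, measured by displacement of [3H]Ro15-1788 binding. Plasma concentration was measured at the dose giving 50% occupancy.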

Data set [8] addresses T1, GABA-A receptor; alpha-1/beta-3/gamma-2 (Homo sapiens, UniProt P14867+P18507+P28472).
T1 sequence (P14867 whole entry): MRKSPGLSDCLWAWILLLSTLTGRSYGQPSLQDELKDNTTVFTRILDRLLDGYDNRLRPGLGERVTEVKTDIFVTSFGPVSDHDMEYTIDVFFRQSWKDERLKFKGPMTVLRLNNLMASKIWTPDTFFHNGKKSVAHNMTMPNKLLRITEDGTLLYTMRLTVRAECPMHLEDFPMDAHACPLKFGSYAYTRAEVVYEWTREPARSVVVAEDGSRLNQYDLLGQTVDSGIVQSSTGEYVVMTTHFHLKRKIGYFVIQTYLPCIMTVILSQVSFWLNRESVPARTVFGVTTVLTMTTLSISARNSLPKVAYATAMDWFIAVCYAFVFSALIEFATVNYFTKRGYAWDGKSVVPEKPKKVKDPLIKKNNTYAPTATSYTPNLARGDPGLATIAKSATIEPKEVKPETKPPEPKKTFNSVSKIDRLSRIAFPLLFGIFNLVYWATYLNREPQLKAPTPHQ
T1 sequence (P18507 whole entry): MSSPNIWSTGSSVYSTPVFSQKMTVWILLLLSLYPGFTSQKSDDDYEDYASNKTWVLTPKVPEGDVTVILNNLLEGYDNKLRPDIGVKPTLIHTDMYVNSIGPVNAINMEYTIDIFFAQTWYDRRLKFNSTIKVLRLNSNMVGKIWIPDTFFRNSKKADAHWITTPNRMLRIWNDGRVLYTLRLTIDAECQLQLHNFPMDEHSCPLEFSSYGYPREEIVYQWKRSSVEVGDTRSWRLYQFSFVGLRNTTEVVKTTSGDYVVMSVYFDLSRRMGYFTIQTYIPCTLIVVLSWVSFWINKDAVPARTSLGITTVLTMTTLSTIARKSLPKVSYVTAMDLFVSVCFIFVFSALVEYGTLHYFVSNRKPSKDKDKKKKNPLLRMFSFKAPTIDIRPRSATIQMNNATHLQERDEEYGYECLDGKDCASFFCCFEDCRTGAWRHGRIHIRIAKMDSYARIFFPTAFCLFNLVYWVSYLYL
T1 sequence (P28472 whole entry): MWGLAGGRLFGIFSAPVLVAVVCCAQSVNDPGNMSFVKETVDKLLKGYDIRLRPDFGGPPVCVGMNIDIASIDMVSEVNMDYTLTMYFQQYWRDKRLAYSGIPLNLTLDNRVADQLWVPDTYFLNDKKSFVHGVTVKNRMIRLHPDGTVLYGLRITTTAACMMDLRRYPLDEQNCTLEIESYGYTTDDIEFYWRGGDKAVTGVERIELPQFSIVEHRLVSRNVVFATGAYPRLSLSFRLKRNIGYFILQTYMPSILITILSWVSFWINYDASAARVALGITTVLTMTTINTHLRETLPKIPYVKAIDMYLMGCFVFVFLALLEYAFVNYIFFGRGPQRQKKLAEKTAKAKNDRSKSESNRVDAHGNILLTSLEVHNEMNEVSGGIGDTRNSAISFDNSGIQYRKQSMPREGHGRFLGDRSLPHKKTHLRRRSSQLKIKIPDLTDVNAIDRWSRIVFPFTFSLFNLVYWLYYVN
Kind of data set: Displacement of [3H]Ro 15-1788 from recombinant human GABAA alpha-1 receptor plus beta3gamma2 expressed in L(tk-) cells. Format: cell-based.

Data set [9] relates to Squirrel monkey. Kind of data set: Sedation in squirrel monkey conditioned emotional response test at 10 mg/kg, po. Further details: dose 10 mg/kg. Format: functional, organism-based. The conditions noted are these: Saimiri sciureus. Put shortly:
(§3)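 Squirrel monkeys dosed po in 0.5% methyl cellulose vehicle. Anxiolysis was read as reversal of the suppression of lever pressing caused by a light cue signalling possible electric shock. Sedation was read as the rate of lever pressing for fruit juice reward on an RPI30 schedule. n = 10-11 per group, p < 0.05 versus vehicle.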

For data set [10], the system named is Squirrel monkey. The experiment in a line: Anxiolytic effect in squirrel monkey conditioned emotional response test at 0.3 mg/kg, po. Format: functional, organism-based. The conditions noted are these: Saimiri sciureus. Further details: dose 0.3 mg/kg. Put shortly: as §3
The nature of data set [11]: Volume of distribution in rat at 1 mg/kg, iv or 1 mg/kg, po. Format: ADME, organism-based. The conditions noted are these: in vivo, read-out: Vdss. The procedure, abridged: as §2

Consider `CC(C)(O)c1cnn2c(-c3ccc(F)c(-c4c(F)cccc4C#N)c3)cnc2n1`, for which, in [1], the Efficacy is 50%. Also, the values for the bioavailability in data set [2] and in data set [4] were 77% and 22%, respectively. Besides, the half-life in data set [3] was 11 h; in [6], 4.9 h. The compound also registered a clearance in data set [5] of 0.144 L/h/kg. The Activity in data set [7] stood at 50%. Moreover, the Ki in data set [8] came out at 0.73 nM. In addition, the result in data set [9] was inactive. Further, in data set [10], the result was Active. The Vd in data set [11] came out at 2.1 L/kg.

Source of the values: ChEMBL document CHEMBL1149444, “Discovery of imidazo[1,2-b][1,2,4]triazines as GABA(A) alpha2/3 subtype selective agonists for the treatment of anxiety” (J Med Chem, 2006).
